Results on 23 compounds are retold here after ChEMBL document CHEMBL3856284, “Discovery, design and synthesis of 6H-anthra[1,9-cd]isoxazol-6-one scaffold as G9a inhibitor through a combination of shape-based virtual screening and structure-based molecular modification” (Bioorg Med Chem, 2016).

A short description of assay [1]: Antiproliferative activity against human HCT116 cells assessed as inhibition of cell viability after 72 hrs by MTT assay. The assay is classed as functional, cell-based. Particulars: HCT-116, 72 h. A general note: Formazan colour is commonly taken as a measure of viable cells.
A short description of assay [2]: Antiproliferative activity against human MCF7 cells assessed as inhibition of cell viability after 72 hrs by MTT assay. It is filed as functional, cell-based. The settings on record: MCF7, 72 h.
For assay [3], the target named is T1, Histone-lysine N-methyltransferase EHMT2 (Homo sapiens, UniProt Q96KQ7).
T1 sequence (Q96KQ7 whole entry): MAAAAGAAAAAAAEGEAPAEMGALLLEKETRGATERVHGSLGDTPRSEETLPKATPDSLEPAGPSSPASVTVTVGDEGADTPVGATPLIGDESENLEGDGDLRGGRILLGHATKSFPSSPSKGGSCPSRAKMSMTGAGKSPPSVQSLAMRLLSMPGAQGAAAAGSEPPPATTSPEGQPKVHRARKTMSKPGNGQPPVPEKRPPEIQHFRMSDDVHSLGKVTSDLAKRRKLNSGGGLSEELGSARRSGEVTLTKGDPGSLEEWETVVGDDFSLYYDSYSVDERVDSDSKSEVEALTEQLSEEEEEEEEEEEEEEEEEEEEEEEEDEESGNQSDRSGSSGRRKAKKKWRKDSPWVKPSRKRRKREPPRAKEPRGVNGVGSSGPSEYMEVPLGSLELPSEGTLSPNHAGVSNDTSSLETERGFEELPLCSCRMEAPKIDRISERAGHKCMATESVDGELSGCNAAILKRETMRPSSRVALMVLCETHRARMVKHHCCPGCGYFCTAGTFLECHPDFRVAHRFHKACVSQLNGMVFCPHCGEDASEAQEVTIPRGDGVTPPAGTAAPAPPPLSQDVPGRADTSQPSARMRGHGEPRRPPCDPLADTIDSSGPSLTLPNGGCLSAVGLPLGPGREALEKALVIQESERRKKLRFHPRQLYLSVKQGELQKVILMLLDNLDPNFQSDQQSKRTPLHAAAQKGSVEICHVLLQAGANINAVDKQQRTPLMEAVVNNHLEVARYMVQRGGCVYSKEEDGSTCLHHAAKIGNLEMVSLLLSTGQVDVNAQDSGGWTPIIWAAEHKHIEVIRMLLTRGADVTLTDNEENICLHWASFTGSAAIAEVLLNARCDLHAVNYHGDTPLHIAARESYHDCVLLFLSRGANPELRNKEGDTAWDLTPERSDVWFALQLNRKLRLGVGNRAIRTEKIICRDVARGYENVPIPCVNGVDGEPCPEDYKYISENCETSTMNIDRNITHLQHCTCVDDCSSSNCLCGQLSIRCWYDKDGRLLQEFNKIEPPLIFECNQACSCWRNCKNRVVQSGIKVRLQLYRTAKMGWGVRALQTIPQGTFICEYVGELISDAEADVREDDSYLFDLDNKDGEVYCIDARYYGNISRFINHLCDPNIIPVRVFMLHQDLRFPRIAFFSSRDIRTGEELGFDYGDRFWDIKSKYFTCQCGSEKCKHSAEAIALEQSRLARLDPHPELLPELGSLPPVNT
In words: Inhibition of G9a (unknown origin) using biotinylated-histone H3 (1 to 21 residues)/S-adenosyl-methionine as substrate/methyl donor after 3 hrs by AlphaScreen assay. Put shortly:
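AlphaScreen G9a assay. Compounds were first screened at 10 µM. IC50 came from concentration-response curves of ten escalating concentrations (0.1 nM–10 µM), using two independent experiments, reported as mean ± SD.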
Background: Bead proximity is the source of the signal in Alpha formats.

Assay [4] can be described thus: Antiproliferative activity against human HepG2 cells assessed as inhibition of cell viability after 72 hrs by MTT assay. The assay is classed as functional, cell-based. The settings on record: HepG2, 72 h.
Assay [5] concerns the target T1, Histone-lysine N-methyltransferase EHMT2. In words: Inhibition of G9a (unknown origin).

By IC50 is commonly meant the concentration at which inhibition is half-maximal. Broadly, the EC50 is the midpoint of the concentration-response curve. Read a high EC50 as a need for much substance.

In the case of `CN(C)c1cc(NCCCN2CCCC2)c2c3c(onc13)-c1ccccc1C2=O`, the half-maximal inhibitory concentration (IC50) in assay [1] was 11.3 µM; in assay [2] it was 8.61 µM; in assay [3], 2.98 µM; in assay [4] it was 16.9 µM.

`O=C1c2ccccc2-c2onc3c(N4CCN(c5ccccc5)CC4)cc(NCCN4CCCCC4)c1c23`: the concentration for half-maximal inhibition (IC50) in assay [1] was 5.32 µM; in assay [2] it was 1.22 µM; in assay [3], 2.68 µM; in assay [4], 10.4 µM.

For `COc1ccc(Nc2cc(N3CCN(C)CC3)c3noc4c3c2C(=O)c2ccccc2-4)cc1`, the IC50 in assay [1] is 140 µM; in assay [2], more than 200 µM; in assay [3], 39.2 µM; in assay [4], more than 200 µM.

For `CCN1CCN(c2cc(NCCN3CCCC3)c3c4c(onc24)-c2ccccc2C3=O)CC1`, the IC50 in assay [1] was 4.34 µM; in assay [2] it was 20.8 µM; in assay [3], 3.48 µM; in assay [4] it was 8.32 µM.

As to `O=C1c2ccccc2-c2onc3c(N4CCCC4)cc(NCCN4CCCC4)c1c23`, the half-maximal inhibitory concentration (IC50) was 7.46 µM in assay [1], 10.8 µM in assay [2], 1.22 µM in assay [3] and 24.9 µM in assay [4].

With `CN(C)CCNc1cc(N2CCCC2)c2noc3c2c1C(=O)c1ccccc1-3`, the concentration for half-maximal inhibition (IC50) in assay [1] worked out at 52.9 µM; in assay [2], 17.6 µM; in assay [3], 5.97 µM; in assay [4], 20.5 µM.

With `CN1CCN(c2cc(NCCN3CCCCC3)c3c4c(onc24)-c2ccccc2C3=O)CC1`, the concentration for half-maximal inhibition (IC50) was 4.56 µM in assay [1], 8.37 µM in assay [2], 1.87 µM in assay [3] and 8.34 µM in assay [4].

As for `CCN1CCN(c2cc(Nc3ccccc3F)c3c4c(onc24)-c2ccccc2C3=O)CC1`, the IC50 in assay [1], in assay [2] and in assay [4] was more than 200 µM each time.

In the case of `CCN1CCN(c2cc(Nc3ccc(C)cc3)c3c4c(onc24)-c2ccccc2C3=O)CC1`, the half-inhibitory concentration (IC50) in assay [1], in assay [2] and in assay [4] was more than 200 µM in each case.

For `CCN1CCN(c2cc(Nc3ccc(OC)cc3)c3c4c(onc24)-c2ccccc2C3=O)CC1`, the half-maximal inhibitory concentration (IC50) in assay [1], in assay [2] and in assay [4] was more than 200 µM in each case.

`CN(C)c1cc(NCCN2CCCC2)c2c3c(onc13)-c1ccccc1C2=O`: the concentration for half-maximal inhibition (IC50) in assay [1] worked out at 6.99 µM; in assay [2] it was 28 µM; in assay [3], 3.87 µM; in assay [4] it was 24.9 µM.

For the compound `COc1ccc(Nc2cc(N3CCCC3)c3noc4c3c2C(=O)c2ccccc2-4)cc1`, the IC50 was more than 200 µM in assay [1], more than 200 µM in assay [2] and 66.7 µM in assay [4].

Regarding `CN1CCCN(c2cc(NCCN3CCCC3)c3c4c(onc24)-c2ccccc2C3=O)CC1`, the IC50 stood at 3.2 µM in assay [1], 8.26 µM in assay [2], 3.96 µM in assay [3] and 9.35 µM in assay [4].

For the compound `CN1CCN(c2cc(NCCN3CCCC3)c3c4c(onc24)-c2ccccc2C3=O)CC1`, the IC50 in assay [1] was 6.23 µM; in assay [2], 13.9 µM; in assay [3], 6.89 µM; in assay [4], 27.8 µM.

Take `O=C1c2ccccc2-c2onc3c(N4CCN(c5ncccn5)CC4)cc(NCCN4CCCC4)c1c23`: the concentration for half-maximal inhibition (IC50) worked out at 3.36 µM in assay [1], 4.06 µM in assay [2], 4.57 µM in assay [3] and 3.1 µM in assay [4].

Consider `O=C1c2ccccc2-c2onc3c(N4CCN(c5ccccc5)CC4)cc(NCCN4CCCC4)c1c23`, for which the half-inhibitory concentration (IC50) in assay [1] stood at 4.28 µM; in assay [2], 3.77 µM; in assay [3] it was 3.22 µM; in assay [4] it was 10.8 µM.

As to `CN(C)CCNc1cc(N2CCN(C)CC2)c2noc3c2c1C(=O)c1ccccc1-3`, the IC50 in assay [1] was determined as 18.2 µM; in assay [2] it was 10.8 µM; in assay [3], 4.84 µM; in assay [4], 28.6 µM.

With `CN1CCCN(c2cc(NCCN3CCCCC3)c3c4c(onc24)-c2ccccc2C3=O)CC1`, the IC50 in assay [1] turned out to be 3.96 µM; in assay [2], 5.08 µM; in assay [3], 2.49 µM; in assay [4], 6.21 µM.

With `COc1cc2c(NC3CCN(C(C)C)CC3)nc(C3CCCCC3)nc2cc1OCCCN1CCCC1`, the IC50 in assay [1] was found to be 3.35 µM; in assay [2], 6.99 µM; in assay [4] it was 3.7 µM.

As to `CN(C)CCNc1cc(N(C)C)c2noc3c2c1C(=O)c1ccccc1-3`, the IC50 in assay [1] was determined as 30.7 µM; in assay [2], 16.6 µM; in assay [3], 3.47 µM; in assay [4] it was 12.3 µM.

On to `CN(C)CCNc1cc(N2CCN(c3ncccn3)CC2)c2noc3c2c1C(=O)c1ccccc1-3`, for which the IC50 came to 4.39 µM in assay [1], 4.31 µM in assay [2], 3.84 µM in assay [3] and 9.14 µM in assay [4].

For `COC(=O)c1ccc2c(c1)nc(NC(=O)c1ccccc1)n2CCCc1ccccc1`, in assay [5], a half-maximal response (EC50) required 5 µM.

Regarding `CN(C)CCNc1cc(N2CCCCC2)c2noc3c2c1C(=O)c1ccccc1-3`, the IC50 was found to be 25.4 µM in assay [1], 10.3 µM in assay [2], 3.75 µM in assay [3] and 15.6 µM in assay [4].
